Assay results: ChEMBL document CHEMBL1121487, “Fluorinated pyrimidine nucleosides. 4. Synthesis and antitumor testing of a series of 2',5'-dideoxy- and 2',3',5'-trideoxynucleosides of 5-fluorouracil” (1980)

Key:
Sarcoma-180 [1] = assay: Percent reduction against sarcoma 180J tumor growth in mice when administered intraperitoneally at dose 100 mg/kg; format: functional, Mus musculus; conditions: route intraperitoneal
Outline: (§1)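 Sarcoma 180J tumor model in mice, with eight intraperitoneal doses per schedule (mg/kg ip × 8). Read-out is percent reduction in tumor growth. Toxicity was tracked as the number of surviving mice out of the number tested, with group sizes of 8 to 24 mice.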

Sarcoma-180 [2] = assay: Percent reduction against sarcoma 180J tumor growth in mice when administered intraperitoneally at dose 200 mg/kg; format: functional, Mus musculus; conditions: route intraperitoneal; outline: as §1
[3] = Antitumor activity against sarcoma 180J infected mice was evaluated as ratio of number of survivors to the number of tested animals at dose 200 mg/kg, ip; 12/16; format: functional
Outline: (§2)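 Mice bearing sarcoma 180J were dosed intraperitoneally eight times (mg/kg per dose, ×8). Read-outs were percent reduction in tumor growth and the number of mice surviving out of the number tested at each dose level. Mouse deaths were taken as toxicity.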

[4] = Antitumor activity against sarcoma 180J infected mice was evaluated as ratio of number of survivors to the number of tested animals at dose 100 mg/kg, ip; 7/8; format: functional; outline: as §2
[5] = Antitumor activity against sarcoma 180J infected mice was evaluated as ratio of number of survivors to the number of 8 tested animals at dose 200 mg/kg, ip; 8/8; format: functional; outline: as §2
[6] = Antitumor activity against sarcoma 180J infected mice was evaluated as ratio of number of survivors to the number of tested animals at dose 200 mg/kg, ip; 8/8; format: functional; outline: as §2
[7] = Antitumor activity against sarcoma 180J infected mice was evaluated as ratio of number of survivors to the number of tested animals at dose 200 mg/kg, ip; 15/16
Sarcoma-180 [8] = assay: (§3) Percent reduction against sarcoma 180J tumor growth in mice when administered intraperitoneally at dose 25 mg/kg; format: functional, Mus musculus; conditions: route intraperitoneal; outline: as §1
Sarcoma-180 [9] = assay: Percent reduction against sarcoma 180J tumor growth in mice when administered intraperitoneally at dose 50 mg/kg; format: functional, Mus musculus; conditions: route intraperitoneal; outline: as §1
Sarcoma-180 [10] = assay: Percent reduction against sarcoma 180J tumor growth in mice when administered intraperitoneally at dose 12.5 mg/kg; format: functional, Mus musculus; conditions: route intraperitoneal; outline: as §1
[11] = Antitumor activity against sarcoma 180J infected mice was evaluated as ratio of number of survivors to the number of tested animals at dose 25 mg/kg, ip; 16/16; format: functional; outline: as §2
[12] = Antitumor activity against sarcoma 180J infected mice was evaluated as ratio of number of survivors to the number of tested animals at dose 12.5 mg/kg, ip; 8/8; format: functional; outline: as §2
[13] = Antitumor activity against sarcoma 180J infected mice was evaluated as ratio of number of survivors to the number of tested animals at dose 200 mg/kg, ip; 11/16; format: functional; outline: as §2
[14] = Antitumor activity against sarcoma 180J infected mice was evaluated as ratio of number of survivors to the number of tested animals at dose 100 mg/kg, ip; 18/24; format: functional; outline: as §2
[15] = Antitumor activity against sarcoma 180J infected mice was evaluated as ratio of number of survivors to the number of tested animals at dose 50 mg/kg, ip; 16/16; format: functional; outline: as §2
Sarcoma-180 [16] = assay: Percent reduction against sarcoma 180J tumor growth in mice when administered intraperitoneally at dose 40 mg/kg; format: functional, Mus musculus; conditions: route intraperitoneal; outline: as §2
[17] = as §3; format: functional, Mus musculus; conditions: route intraperitoneal; outline: as §2
[18] = Antitumor activity against sarcoma 180J infected mice was evaluated as ratio of number of survivors to the number of tested animals at dose 25 mg/kg, ip; 22/22; format: functional; outline: as §2
[19] = Antitumor activity against sarcoma 180J infected mice was evaluated as ratio of number of survivors to the number of tested animals at dose 40 mg/kg, ip; 17/24; format: functional; outline: as §2
[20] = Antitumor activity against sarcoma 180J infected mice was evaluated as ratio of number of survivors to the number of tested animals at dose 100 mg/kg, ip; 15/16; format: functional; outline: as §2

Compound `CC1CC[C@H](n2cc(F)c(=O)[nH]c2=O)O1` (stereo partly drawn) has a Reduction (Sarcoma-180 [1]) of 35%, a Reduction (Sarcoma-180 [2]) of 81% and a Ratio [3] of 12. For the same compound, the Ratio [4] was 7.
In the case of `C[C@H]1O[C@@H]2C[C@H]1Oc1ncc(F)c(=O)n12`, the Reduction (Sarcoma-180 [2]) is reported as 28% and the Ratio [5] is reported as 8.
Compound `C[C@H]1O[C@@H](n2cc(F)c(=O)[nH]c2=O)C[C@H]1O` has a Reduction (Sarcoma-180 [2]) of 6% and a Ratio [6] of 8.
Work on `C[C@H]1O[C@@H](n2cc(F)c(=O)[nH]c2=O)C[C@@H]1O` yielded a Reduction (Sarcoma-180 [2]) of 0% and a Ratio [7] of 15.
`O=c1[nH]c(=O)n([C@H]2C[C@H](O)[C@@H](CO)O2)cc1F` [FLOXURIDINE] showed a Reduction (Sarcoma-180 [1]) of 93%, a Reduction (Sarcoma-180 [2]) of 93% and a Reduction (Sarcoma-180 [8]) of 61%. It also gave a Reduction (Sarcoma-180 [9]) of 85%, a Reduction (Sarcoma-180 [10]) of 26% and a Ratio [11] of 16. For the same compound, the Ratio [12] was 8, the Ratio [13] was 11 and the Ratio [14] was 18. The Ratio [15] was 16.
Compound `O=c1[nH]cc(F)c(=O)[nH]1` [FLUOROURACIL] has a Reduction (Sarcoma-180 [16]) of 87%, a Reduction [17] of 38% and a Ratio [18] of 22. It also gave a Ratio [19] of 17.
Work on `O=c1[nH]c(=O)n(C2CCCO2)cc1F` (stereo not drawn) [TEGAFUR] yielded a Reduction (Sarcoma-180 [1]) of 46%, a Reduction (Sarcoma-180 [2]) of 81% and a Ratio [3] of 12. For the same compound, the Ratio [20] was 15.
